Hits are enriched below; roughly 2.9% of the tested compounds scored in any of these assays.
TCR CD3 inh – inhibitors of human TCR-CD3 interaction, primary screen, biochemical, fluorescence, TAMRA-labeled TCR probe; T-cell receptor (TCR); AID 651800, 2012; inhibition, % at 9.4 µM; 360,000 tested, 0.37% active;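 note: recombinant mutant TCR 2C K166C tagged with TAMRA read by polarization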
SIAE inh – human SIAE inhibitors, primary screen, biochemical, fluorescence polarization, FP-Rh probe, 1536-well HTS; Sialate O-acetylesterase (Homo sapiens), Q9HAT2; SIAE FP-Rh probe binding; inhibition, % at 9.66 µM; 370,000 tested, 0.69% active;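 active = inhibition above a cutoff: mean of compounds within the control limits plus 3 SD of those, cut at about 17% in these data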
PRMT1 inh – PRMT1 methyltransferase inhibitors, primary screen, biochemical, fluorescence polarization; Protein arginine N-methyltransferase 1 (Homo sapiens), Q99873; recombinant PRMT1, activity-based probe fluorescence polarization; inhibition, % at 2.79 µM; 370,000 tested, 1.3% active; AID 652257, 2013;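 active = inhibition above about 21% made by adding two undisclosed values, limit read from the data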
Target sequence (Q99873 whole entry, looked up): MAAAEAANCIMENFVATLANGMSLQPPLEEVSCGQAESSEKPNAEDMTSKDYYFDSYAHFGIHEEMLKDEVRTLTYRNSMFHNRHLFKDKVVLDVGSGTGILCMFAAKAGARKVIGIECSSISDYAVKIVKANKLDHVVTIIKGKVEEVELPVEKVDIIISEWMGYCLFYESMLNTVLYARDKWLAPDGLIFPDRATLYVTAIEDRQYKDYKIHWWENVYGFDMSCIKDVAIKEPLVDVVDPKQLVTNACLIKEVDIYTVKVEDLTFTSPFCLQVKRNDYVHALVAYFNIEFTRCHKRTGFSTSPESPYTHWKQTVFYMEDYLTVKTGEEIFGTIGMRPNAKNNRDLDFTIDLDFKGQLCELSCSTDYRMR
PAD4 FP inh – human PAD4 inhibitors, primary screen, biochemical, fluorescence polarization, 1536-well format | Protein-arginine deiminase type-4 (Homo sapiens), Q9UM07 | recombinant PAD4, RCA probe fluorescence polarization | inhibition, % at 6.36 µM | 330,000 tested, 0.41% active;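 active = percent inhibition above a cutoff equal to the mean of all tested compounds plus 3 SD, cut at about 15% in these data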
HTRA1 inhibitor – HTRA1 serine protease inhibitors, primary screen, biochemical, fluorescence polarization, HTS; Q92743; recombinant HTRA1, FP-rhodamine activity-based probe; inhibition, % at 5.96 µM; 340,000 tested, 0.5% active; AID 504803, 2011; in the data active = inhibition above about 36%
mABHD4 FP – ABHD4 inhibitors, primary screen, biochemical, fluorescence polarization, mouse | inhibition, % at 8.92 µM | (Lyso)-N-acylphosphatidylethanolamine lipase (Mus musculus), Q8VD66 | AID 720543, 2013 | 370,000 tested, 0.54% active | purified mABHD4, FP-Rh probe fluorescence polarization;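 active = inhibition exceeding the mean over every tested compound plus 3 SD, cut at about 30% in these data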
Target sequence (Q8VD66 whole entry, looked up): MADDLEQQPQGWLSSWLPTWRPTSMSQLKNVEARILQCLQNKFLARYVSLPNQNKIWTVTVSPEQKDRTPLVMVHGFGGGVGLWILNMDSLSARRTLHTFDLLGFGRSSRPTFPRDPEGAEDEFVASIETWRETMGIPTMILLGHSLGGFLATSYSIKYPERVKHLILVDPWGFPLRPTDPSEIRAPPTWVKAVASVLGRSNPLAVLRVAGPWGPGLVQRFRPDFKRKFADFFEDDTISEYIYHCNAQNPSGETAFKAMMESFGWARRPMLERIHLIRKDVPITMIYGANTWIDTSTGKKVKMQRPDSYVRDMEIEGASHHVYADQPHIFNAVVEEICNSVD
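assay system = mABHD4 protein | compound dosing = single nominal dose of 8.92 µM, 0.89% DMSO final | read-out basis = percent inhibition of probe binding, normalized to plate controls | schedule = Enzyme–compound pre-incubation 45 min, then probe 60 min, both 25 °C | detection = fluorescence polarization, excitation 525 nm, emission 598 nm, BODIPY TMR filters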
BSA TAMRA ctr – compounds interfering with TAMRA-BSA probe, counter-screen for TCR-CD3 interaction inhibitor project, biochemical, fluorescence, TAMRA-labeled BSA. TAMRA-labeled BSA probe fluorescence counterscreen. shares compounds with TCR CD3 inh. inhibition, % at 9.4 µM. 1,200 tested, 10% active; in the data active = inhibition above about 23%
TCR-CD3 inh conf – TCR-CD3 interaction inhibitors, retest, confirmation, biochemical, fluorescence, TAMRA-labeled TCR probe; TAMRA-labeled TCR probe fluorescence binding assay; shares compounds with TCR CD3 inh; 1,200 tested, 48% active; inhibition, % at 9.4 µM
Each line names hits and unclear results; the compound was inactive in the other large screens (follow-up assays come after a bar, where shown); ! = not active in a repeat. Cut-off read from the data, not from the text of the source, unless noted: active = inhibition above about 19%; inactive = the rest.

O=C(N/N=C/c1cc(Br)ccc1O)c1cccc(N2CCCC2=O)c1	TCR CD3 inh 30 | BSA TAMRA ctr inactive | TCR-CD3 inh conf 26
COc1ccc(/C=N/Nc2nc(C)cc(-c3ccccc3)n2)cc1OC	none
CC1CC2=C(NC(=S)NC2c2cccc(F)c2)/C(=C/c2cccc(F)c2)C1 (stereo not given)	none (no result: PAD4 FP inh)
COc1ccc(NC(=O)NNC(=O)c2ccc3ccccc3c2O)c(OC)c1	TCR CD3 inh 42.0 | BSA TAMRA ctr inactive | TCR-CD3 inh conf 31.3
Nc1cc(=O)[nH]c(SCC(=O)NNC(=O)c2ccccc2)n1	TCR CD3 inh 21.6 | BSA TAMRA ctr inactive | TCR-CD3 inh conf inactive
Cc1ccc(-n2c(O)c(C=Nc3ccccc3-c3n[nH]c(=S)[nH]c3=O)c3ccccc3c2=O)cc1C	TCR CD3 inh 22.6 (no result: PAD4 FP inh) | BSA TAMRA ctr inactive | TCR-CD3 inh conf inactive
CC(=O)c1ccc(NC(=O)CN2C(=O)/C(=C/C(C)=C/c3ccccc3)SC2=S)cc1	TCR CD3 inh 23.8 (no result: PAD4 FP inh) | BSA TAMRA ctr inactive | TCR-CD3 inh conf 49.2
CCCCn1c(N)c(N(CCOC)C(=O)c2cc(-c3ccco3)nc3ccccc23)c(=O)[nH]c1=O	TCR CD3 inh 21.8 | BSA TAMRA ctr inactive | TCR-CD3 inh conf inactive
COc1ccc2nc3cccc(OC)c3nc2c1	none
O=C(O)c1ccccc1C(=O)Nc1ccc(S(=O)(=O)Nc2nccs2)cc1	TCR CD3 inh 37.5, PRMT1 inh 24.3 | BSA TAMRA ctr inactive | TCR-CD3 inh conf inactive
CCOC(=O)c1cc(S(=O)(=O)NC2CCCCC2)cn1C	TCR CD3 inh 30.0 | BSA TAMRA ctr inactive | TCR-CD3 inh conf inactive
O=C1NNC(=O)C1c1ccccc1	TCR CD3 inh 35 | BSA TAMRA ctr inactive | TCR-CD3 inh conf inactive
CCCn1c(=O)c(C(=O)Nc2ncccc2O)c(O)c2ccccc21	TCR CD3 inh 21.8 (no result: PAD4 FP inh) | BSA TAMRA ctr inactive | TCR-CD3 inh conf 21.4
O=C(CC1C=CCC1)OCCN1CCN(C2CN(Cc3cn(Cc4ccccc4Cl)nn3)S(=O)(=O)C2)CC1 (stereo not given)	none (no result: TCR CD3 inh, PAD4 FP inh, HTRA1 inhibitor)
O=C(Nc1nc(-c2cccs2)c(-c2ccccc2)s1)c1ccco1	none
Cc1cccc(-n2c(O)c(C=Nc3cc(O)ccc3C)c3ccccc3c2=O)n1	TCR CD3 inh 37 | BSA TAMRA ctr inactive | TCR-CD3 inh conf inactive
CC(=O)c1ccc(C(=O)Nc2nnc(-c3ccc(Cl)cc3)o2)cc1	none
COc1ccc(N2CCN(C(c3cccs3)C(C)NC(=O)C(=O)N3CCCC3)CC2)cc1 (stereo not given)	TCR CD3 inh 20 | BSA TAMRA ctr inactive | TCR-CD3 inh conf inactive
COc1ccccc1CC1CC(=O)N(c2cccc(Cl)c2C)C1=O (stereo not given)	TCR CD3 inh 19 | BSA TAMRA ctr inactive | TCR-CD3 inh conf inactive
Oc1ccc(/C=N/N2CCN(C3c4ccccc4-c4ccccc43)CC2)cc1	none
CC(C)(C)c1nn(-c2ccccc2)c2[nH]c(=O)c(CNc3ccc4c(c3)OCCO4)cc12	none
CCN(CC)S(=O)(=O)c1ccc(NC(=O)COC(=O)c2ccc(NC(=O)CC#N)cc2)cc1	TCR CD3 inh 19.7 | BSA TAMRA ctr inactive | TCR-CD3 inh conf inactive
Cc1ccc(C(=O)NCCCC(=O)O)o1	TCR CD3 inh 41 | BSA TAMRA ctr inactive | TCR-CD3 inh conf inactive
CC(C)C(C#CC1CC1)NCc1ccc2c(c1)OCO2 (stereo not given)	none (no result: TCR CD3 inh, PAD4 FP inh, HTRA1 inhibitor)
C[C@H](O)[C@@H]1C(=O)N2CCc3c([nH]c4cccc(-c5ccccc5)c34)[C@@H]2C[C@@H]1N(C)C(=O)OCc1ccccc1	TCR CD3 inh 21.1 (no result: PAD4 FP inh, HTRA1 inhibitor) | BSA TAMRA ctr inactive | TCR-CD3 inh conf inactive
C=CCN1[C@@H](Cc2ccccc2)COc2cccc(F)c2S1(=O)=O	none (no result: TCR CD3 inh, PAD4 FP inh, HTRA1 inhibitor)
O=C(NNC(=O)c1c(O)c2ccccc2[nH]c1=O)c1ccccc1	TCR CD3 inh 41.0 | BSA TAMRA ctr inactive | TCR-CD3 inh conf 22.4
CCC(=O)N(Cc1cc2c(C)ccc(C)c2[nH]c1=O)C1CCCCC1	TCR CD3 inh 28.9 | BSA TAMRA ctr inactive | TCR-CD3 inh conf inactive
COc1cccc(/C=N/NC(=O)C(=O)N/N=C/c2cccc(OC)c2O)c1O	TCR CD3 inh 20.5 (no result: PAD4 FP inh, HTRA1 inhibitor) | BSA TAMRA ctr inactive | TCR-CD3 inh conf inactive
CCOc1cc(/C=N/NC(=O)COc2ccc(Cl)cc2)ccc1OS(=O)(=O)c1ccccc1	TCR CD3 inh 28 | BSA TAMRA ctr 24 | TCR-CD3 inh conf 35
CCCCCCCCN1CN2Cc3ccccc3C2CS1(=O)=O (stereo not given)	none (no result: TCR CD3 inh, PAD4 FP inh, HTRA1 inhibitor)
CN(Cc1ccc(F)cc1)C(=O)CN1C(=O)C2(OCCCO2)c2ccccc21	none (no result: TCR CD3 inh, PAD4 FP inh, HTRA1 inhibitor)
O=C(CCN1C(=O)S/C(=C\c2ccccc2)C1=O)Nc1ccc(O)cc1C(=O)O	none
COc1ccc(C2c3sc(=O)[nH]c3SCC2C(N)=O)cc1 (stereo not given)	none
Cc1ccc(C(=O)NNC(=O)c2cc3ccccc3cc2O)cc1	TCR CD3 inh 24.1 | BSA TAMRA ctr inactive | TCR-CD3 inh conf 25.1
COc1ccc(NC(=O)COC(=O)c2ccccc2SCC(=O)N2CCCC2)cc1	none
O=c1c2cc3cccnc3nc2ncn1Cc1cccs1	none (no result: TCR CD3 inh, PAD4 FP inh, HTRA1 inhibitor)
CCc1ccc[n+](-c2[nH]c(=O)sc2/C=N/N=C(\[O-])c2ccncc2)c1	none
Nc1cc(=O)[nH]c(SCC(=O)Nc2ccc(S(=O)(=O)N3CCOCC3)cc2)n1	none
CN(CC(=O)O)S(=O)(=O)c1cccs1	none
O=C(CSc1nnc(-c2ccc(Cl)cc2)n1Cc1ccco1)Nc1ccc(S(=O)(=O)Nc2nccs2)cc1	none (no result: TCR CD3 inh, PAD4 FP inh, HTRA1 inhibitor)
CC[n+]1c(/C=C(\C)Nc2ccccc2)sc2ccccc21	none
Cc1c(O)cc2c(c1O)C(=O)CC(c1ccc(O)cc1)O2 (stereo not given)	TCR CD3 inh 33.8 | BSA TAMRA ctr inactive | TCR-CD3 inh conf 22.5
O=C(NNC(=O)c1ccccc1O)c1ccc(Br)cc1	TCR CD3 inh 22.7 | BSA TAMRA ctr inactive | TCR-CD3 inh conf 20.9
Brc1ccc(-c2nn3c(-c4ccccn4)nnc3s2)o1	TCR CD3 inh 30 | BSA TAMRA ctr inactive | TCR-CD3 inh conf inactive

Bioassay records: PubChem, The Scripps Research Institute Molecular Screening Center
